Legend:
[1] = Half life in rat; assay type: ADME, organism-based; settings: in vivo
[2] = Bioavailability in rat; assay type: ADME, organism-based; settings: in vivo
Gamma-secretase = assay: Inhibition of gamma secretase; assay type: protein-complex assay, Homo sapiens
[3] = Stability assessed as liver microsomal turnover in rat at 1 uM; assay type: ADME, Microsome; settings: liver microsomes, read-out: Stability
Summary of the method: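 Compound at 1 μM was incubated with rat liver microsomal protein (5 mg/mL) plus NADPH at 37 °C for 20 min. Percentage of parent remaining was quantified by LC–MS.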

Mus musculus [4] = assay: Plasma concentration for reduction of DEA-extractable brain beta amyloid in orally dosed APP-YAC mouse after 4 hrs relative to control; assay type: ADME, organism-based
Summary of the method: (§1)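 APP-YAC transgenic mice were dosed orally with a dose-response titration, with vehicle and a positive-control γ-secretase inhibitor as references. At 4 h post-dose, DEA-extractable brain Aβ was measured alongside plasma and brain drug levels. EC50 is the plasma or brain concentration giving a 50% cut in brain Aβ. ED50 is the oral dose reaching those levels.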

Mus musculus [5] = assay: Reduction of DEA-extractable brain beta amyloid in orally dosed APP-YAC mouse after 4 hrs; assay type: ADME, organism-based; settings: po; summary of the method: as §1
[6] = Brain to plasma ratio for reduction of DEA-extractable brain beta amyloid in orally dosed APP-YAC mouse after 4 hrs; assay type: ADME, organism-based; settings: po
Mus musculus [7] = assay: Brain concentration for reduction of DEA-extractable brain beta amyloid in orally dosed APP-YAC mouse after 4 hrs relative to control; assay type: ADME, organism-based; summary of the method: as §1

SMILES	IC50 (Gamma-secretase)	metabolised at 1 µM [3]	further results
CS(=O)(=O)NCC1CCCC(c2cc(F)ccc2F)(S(=O)(=O)c2ccc(Cl)cc2)C1 (stereo not drawn)			half-life [1]: 1.1 h; bioavailability [2]: 31%
CCN1C[C@@H]2C[C@](c3cc(F)ccc3F)(S(=O)(=O)c3ccc(Cl)cc3)CC[C@@H]2NS1(=O)=O (racemic)	0.4 nM	46%	
CC(C)N1C[C@@H]2C[C@](c3cc(F)ccc3F)(S(=O)(=O)c3ccc(Cl)cc3)CC[C@@H]2NS1(=O)=O (racemic)	0.41 nM		
CC(C)(C)N1C[C@@H]2C[C@](c3cc(F)ccc3F)(S(=O)(=O)c3ccc(Cl)cc3)CC[C@@H]2NS1(=O)=O (racemic)	1.39 nM	15%	
O=S1(=O)NC[C@@H]2C[C@](c3cc(F)ccc3F)(S(=O)(=O)c3ccc(Cl)cc3)CC[C@@H]2N1C1CC1 (racemic)	0.04 nM		EC50 (Mus musculus [4]): 104 nM; ED50 (Mus musculus [5]): 11.4 mg/kg; Kp at 4 h [6]: 0.16; EC50 (Mus musculus [7]): 20 nM
O=S1(=O)NC[C@@H]2C[C@](c3cc(F)ccc3F)(S(=O)(=O)c3ccc(Cl)cc3)CC[C@@H]2N1 (racemic)	6.18 nM	9%	
O=S1(=O)N[C@H]2CC[C@@](c3cc(F)ccc3F)(S(=O)(=O)c3ccc(Cl)cc3)C[C@H]2CN1C1CC1 (racemic)	0.19 nM	14%	
CCCN1C[C@@H]2C[C@](c3cc(F)ccc3F)(S(=O)(=O)c3ccc(Cl)cc3)CC[C@@H]2NS1(=O)=O (racemic)	1.17 nM	63%	
O=S1(=O)N[C@H]2CC[C@@](c3cc(F)ccc3F)(S(=O)(=O)c3ccc(Cl)cc3)C[C@H]2CN1C1CCC1 (racemic)	0.26 nM	68%	
CN1C[C@@H]2C[C@](c3cc(F)ccc3F)(S(=O)(=O)c3ccc(Cl)cc3)CC[C@@H]2NS1(=O)=O (racemic)	0.9 nM	17%	
CCC1C[C@@H]2C[C@](c3cc(F)ccc3F)(S(=O)(=O)c3ccc(Cl)cc3)CC[C@@H]2CS1(=O)=O (single isomer, unassigned)	0.76 nM	15%	EC50 (Mus musculus [4]): 761 nM; ED50 (Mus musculus [5]): 3.9 mg/kg; Kp at 4 h [6]: 0.41; EC50 (Mus musculus [7]): 327 nM
CCC1C[C@@H]2C[C@](c3cc(F)ccc3F)(S(=O)(=O)c3ccc(Cl)cc3)CC[C@@H]2NS1(=O)=O (single isomer, unassigned)	0.06 nM	7%	EC50 (Mus musculus [4]): 380 nM; ED50 (Mus musculus [5]): 2.8 mg/kg; Kp at 4 h [6]: 0.18; EC50 (Mus musculus [7]): 88 nM
CC1C[C@@H]2C[C@](c3cc(F)ccc3F)(S(=O)(=O)c3ccc(Cl)cc3)CC[C@@H]2NS1(=O)=O (single isomer, unassigned)	0.08 nM	20%	
CCCC1C[C@@H]2C[C@](c3cc(F)ccc3F)(S(=O)(=O)c3ccc(Cl)cc3)CC[C@@H]2NS1(=O)=O (single isomer, unassigned)	0.24 nM	32%	
